Test results published in ChEMBL document CHEMBL1132372, “The opioid mu agonist/delta antagonist DIPP-NH(2)[Psi] produces a potent analgesic effect, no physical dependence, and less tolerance than morphine in rats” (J Med Chem, 1999).
Square brackets hold non-standard residues; d marks the D form. Peptide text beside a SMILES is read from it. NMeDmt = CN[C@@H](Cc1c(C)cc(O)cc1C)C(=O)O; Dmt = Cc1cc(O)cc(C)c1C[C@H](N)C(=O)O; Tic = O=C(O)[C@@H]1Cc2ccccc2CN1

Columns and labels:
Cavia porcellus [1] = species on record: Cavia porcellus; test: Compound was evaluated for inhibition of electrically evoked contractions of the GPI (guinea pig ileum); assay type: functional
How it was run: (§1)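 Inhibition of electrically evoked contractions of guinea pig ileum. Each preparation also run with a [Leu5]enkephalin standard dose-response curve, and test IC50 values normalised against it.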

Mus musculus [2] = species on record: Mus musculus; test: Compound was evaluated for its antagonist potency against delta agonist […] by MVD assay(mouse vas deferens).; assay type: functional
Mus musculus [3] = species on record: Mus musculus; test: Compound was evaluated for its antagonist potency against delta agonist deltorphin I, by MVD assay(mouse vas deferens).; assay type: functional
[4] = target: Kappa-type opioid receptor (Cavia porcellus, UniProt P41144); test: Binding affinity for Opioid receptor kappa 1 determined by displacement of [3H]U-69593 from guinea pig brain membranes; parameters: species or system Membrane
Sequence of Kappa-type opioid receptor (P41144 whole entry): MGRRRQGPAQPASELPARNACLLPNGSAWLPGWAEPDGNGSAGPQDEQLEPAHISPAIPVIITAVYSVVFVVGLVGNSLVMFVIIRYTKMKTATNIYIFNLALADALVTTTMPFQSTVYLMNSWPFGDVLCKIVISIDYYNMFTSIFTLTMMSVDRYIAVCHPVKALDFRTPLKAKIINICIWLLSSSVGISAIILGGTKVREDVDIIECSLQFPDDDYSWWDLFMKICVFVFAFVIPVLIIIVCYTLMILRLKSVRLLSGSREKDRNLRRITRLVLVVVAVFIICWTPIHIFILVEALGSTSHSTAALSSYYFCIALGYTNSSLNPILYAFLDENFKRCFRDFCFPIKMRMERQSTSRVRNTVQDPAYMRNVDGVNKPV
How it was run: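 Guinea pig brain membranes incubated 2 h at 0 °C with 0.80 nM [3H]U69,593. IC50 taken from log dose-displacement curves; Ki by Cheng-Prusoff using Kd 2.9 nM.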

Cavia porcellus [5] = species on record: Cavia porcellus; test: Compound was evaluated for antagonist potency against mu receptor. agonist TAPP by GPI (guinea pig ileum) assay.; assay type: functional
[6] = target: Delta-type opioid receptor (Rattus norvegicus, UniProt P33533); test: Binding affinity for Opioid receptor delta 1 determined by displacing [3H]-DSLET from rat brain membrane binding sites
Sequence of Delta-type opioid receptor (P33533 whole entry): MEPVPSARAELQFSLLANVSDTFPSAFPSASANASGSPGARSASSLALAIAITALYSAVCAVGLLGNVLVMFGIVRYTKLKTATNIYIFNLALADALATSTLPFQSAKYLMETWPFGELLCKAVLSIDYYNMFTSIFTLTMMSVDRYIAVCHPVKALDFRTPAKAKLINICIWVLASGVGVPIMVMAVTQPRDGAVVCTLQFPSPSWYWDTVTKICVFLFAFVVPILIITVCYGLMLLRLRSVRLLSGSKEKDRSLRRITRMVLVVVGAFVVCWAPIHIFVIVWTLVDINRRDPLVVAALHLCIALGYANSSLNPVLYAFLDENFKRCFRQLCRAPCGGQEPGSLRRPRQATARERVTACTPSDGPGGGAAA

Mu-type opioid receptor = Mu-type opioid receptor (Rattus norvegicus, UniProt P33535); test: Binding affinity for Opioid receptor mu 1 determined by displacing [3H]DAMGO from rat brain membrane binding sites
Sequence of Mu-type opioid receptor (P33535 whole entry): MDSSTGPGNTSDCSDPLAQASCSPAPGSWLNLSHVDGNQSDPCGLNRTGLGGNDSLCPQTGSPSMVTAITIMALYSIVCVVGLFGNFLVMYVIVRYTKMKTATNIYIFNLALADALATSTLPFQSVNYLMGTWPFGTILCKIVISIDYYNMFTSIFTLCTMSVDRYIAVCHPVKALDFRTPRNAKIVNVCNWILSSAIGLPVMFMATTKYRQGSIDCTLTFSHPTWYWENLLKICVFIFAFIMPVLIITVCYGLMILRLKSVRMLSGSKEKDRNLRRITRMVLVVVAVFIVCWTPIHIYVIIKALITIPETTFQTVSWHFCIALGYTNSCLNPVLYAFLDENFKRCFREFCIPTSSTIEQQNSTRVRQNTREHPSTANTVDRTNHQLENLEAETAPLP

Cavia porcellus [7] = species on record: Cavia porcellus; test: Compound was evaluated for inhibition of electrically evoked contractions of the GPI (guinea pig ileum); PA=Partial agonist; assay type: functional; how it was run: as §1
Rattus norvegicus = species on record: Rattus norvegicus; test: Analgesic Potency of compound in Comparison with Morphine evaluated by rat tail flick test; assay type: functional

`Cc1cc(O)cc(C)c1C[C@H](N)C(=O)N1Cc2ccccc2CC1CN[C@@H](Cc1ccccc1)C(=O)N[C@@H](Cc1ccccc1)C(N)=O` (stereo partly drawn) was tested, and the IC50 (Cavia porcellus [1]) was 7.71 nM, the Ke (Mus musculus [2]) was 0.537 nM and the Ke (Mus musculus [3]) was 0.486 nM. For the same compound, the Ki [4] was greater than 1000 nM.
`CN[C@@H](Cc1c(C)cc(O)cc1C)C(=O)N1Cc2ccccc2CC1CN[C@@H](Cc1ccccc1)C(=O)N[C@@H](Cc1ccccc1)C(N)=O` (stereo partly drawn) showed a Ke (Cavia porcellus [5]) of 64.5 nM, a Ke (Mus musculus [2]) of 22.1 nM and a Ke (Mus musculus [3]) of 54.4 nM. For the same compound, the Ki [6] was 61 nM, the Ki (Mu-type opioid receptor) was 76.2 nM and the Ki [4] was greater than 1000 nM.
`CN[C@@H](Cc1c(C)cc(O)cc1C)C(=O)N1Cc2ccccc2C[C@H]1C(=O)N[C@@H](Cc1ccccc1)C(=O)N[C@@H](Cc1ccccc1)C(N)=O` (H-[NMeDmt][Tic]FF-NH2) was tested, and the IC50 (Cavia porcellus [7]) was “Partial agonist”, the Ke (Mus musculus [2]) was 0.235 nM and the Ke (Mus musculus [3]) was 0.233 nM. The Ki [6] was 0.393 nM, the Ki (Mu-type opioid receptor) was 4.08 nM and the Ki [4] was greater than 1000 nM.
`CN1CC[C@]23c4c5ccc(O)c4O[C@H]2[C@@H](O)C=C[C@H]3[C@H]1C5` [MORPHINE] showed an ED50 (Rattus norvegicus) of 0.11 µg.
In the case of `Cc1cc(O)cc(C)c1C[C@H](N)C(=O)N1Cc2ccccc2C[C@H]1C(=O)N[C@@H](Cc1ccccc1)C(=O)N[C@@H](Cc1ccccc1)C(N)=O` (H-[Dmt][Tic]FF-NH2), the Ki [4] is reported as greater than 1000 nM.
